Bridge positions count the residues as written; N and C are the ends. Square brackets hold non-standard residues; d marks the D form. Peptide text beside a SMILES is read from it. Phe(4-Cl) = N[C@@H](Cc1ccc(Cl)cc1)C(=O)O; Phe(4-F) = N[C@@H](Cc1ccc(F)cc1)C(=O)O; dPhe(4-F) = N[C@H](Cc1ccc(F)cc1)C(=O)O; 2Nal = N[C@@H](Cc1ccc2ccccc2c1)C(=O)O; Bta = N[C@@H](Cc1csc2ccccc12)C(=O)O; 3Pal = N[C@@H](Cc1cccnc1)C(=O)O; Tle = CC(C)(C)[C@H](N)C(=O)O; Nle = CCCC[C@H](N)C(=O)O
Experiments:
Somatostatin receptor = assay: Antagonism of in vitro SRIF inhibition of GH release in rat in vitro pituitary cell assay; format: functional, cell-based; details: pituitary gland cell
Method in brief: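 Dispersed adult male rat anterior pituitary cells (trypsin/DNase), about 200 000 cells/well, cultured 4–5 days at 37 °C. GH measured by double-antibody RIA. IC50 versus SRIF, mean ± SEM of n dose–response curves.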

[1] = target: Somatostatin receptor type 1 (Homo sapiens, UniProt P30872); assay: The compound was tested for binding affinity against human Somatostatin receptor type 1
Sequence of Somatostatin receptor type 1 (P30872 whole entry): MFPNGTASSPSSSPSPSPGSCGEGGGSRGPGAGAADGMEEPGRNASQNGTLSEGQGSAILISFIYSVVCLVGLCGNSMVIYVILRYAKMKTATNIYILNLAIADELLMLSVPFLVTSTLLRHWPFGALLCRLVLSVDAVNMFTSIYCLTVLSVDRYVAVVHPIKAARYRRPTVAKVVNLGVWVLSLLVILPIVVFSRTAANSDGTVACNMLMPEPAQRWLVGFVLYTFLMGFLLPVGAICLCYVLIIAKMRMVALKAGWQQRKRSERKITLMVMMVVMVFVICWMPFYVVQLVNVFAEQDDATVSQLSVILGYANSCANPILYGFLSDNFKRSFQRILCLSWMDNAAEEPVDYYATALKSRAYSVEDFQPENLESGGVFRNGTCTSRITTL
Method in brief: (§1)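 Membranes from CHO-K1 cells transfected with the cloned human receptor. Terminated by filtration on PEI-soaked GF/C filters. Nonspecific binding defined with 1.0 μM SRIF. Mean ± SEM; single values are from one experiment.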

[2] = target: Somatostatin receptor type 4 (Homo sapiens, UniProt P31391); assay: The compound was tested for binding affinity against human Somatostatin receptor type 4
Sequence of Somatostatin receptor type 4 (P31391 whole entry): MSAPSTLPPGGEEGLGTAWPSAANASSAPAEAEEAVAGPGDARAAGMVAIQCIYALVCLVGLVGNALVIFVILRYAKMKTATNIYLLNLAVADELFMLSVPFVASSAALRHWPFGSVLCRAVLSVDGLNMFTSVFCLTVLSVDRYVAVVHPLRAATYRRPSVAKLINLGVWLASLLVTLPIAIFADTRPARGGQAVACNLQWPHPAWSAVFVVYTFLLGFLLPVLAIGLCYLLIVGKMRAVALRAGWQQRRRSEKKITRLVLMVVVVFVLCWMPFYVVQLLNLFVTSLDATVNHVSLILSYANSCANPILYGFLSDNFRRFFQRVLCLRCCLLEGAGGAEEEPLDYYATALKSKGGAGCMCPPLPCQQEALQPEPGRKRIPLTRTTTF
Method in brief: (§2)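 CHO-K1 cells stably transfected (calcium phosphate) with cloned human sst3 or sst4. Membranes made in ice-cold 50 mM Tris-HCl, resuspended in 10 mM Tris-HCl, then incubated 30 min at 37 °C with 0.05 nM [125I]Tyr11-SRIF in HEPES pH 7.4 with BSA, MgCl2 and protease inhibitors. Filtered on GF/C; nonspecific binding with 1.0 µM SRIF. Mean ± SEM, or one experiment.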

[3] = target: Somatostatin receptor type 3 (Homo sapiens, UniProt P32745); assay: The compound was tested for binding affinity against human Somatostatin receptor type 3; method in brief: as §2
Sequence of Somatostatin receptor type 3 (P32745 whole entry): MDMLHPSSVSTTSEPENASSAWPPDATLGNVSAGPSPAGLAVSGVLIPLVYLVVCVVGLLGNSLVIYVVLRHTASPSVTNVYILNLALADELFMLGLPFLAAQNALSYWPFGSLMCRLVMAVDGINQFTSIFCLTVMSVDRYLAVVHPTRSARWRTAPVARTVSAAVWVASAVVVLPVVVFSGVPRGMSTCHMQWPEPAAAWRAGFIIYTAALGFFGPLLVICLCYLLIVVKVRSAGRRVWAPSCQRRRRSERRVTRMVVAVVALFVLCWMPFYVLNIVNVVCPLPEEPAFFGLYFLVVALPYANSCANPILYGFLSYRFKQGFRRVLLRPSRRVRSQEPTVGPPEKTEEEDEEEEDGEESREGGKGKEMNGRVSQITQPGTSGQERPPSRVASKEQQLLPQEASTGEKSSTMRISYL

[4] = target: Somatostatin receptor type 2 (Homo sapiens, UniProt P30874); assay: The compound was tested for binding affinity against human Somatostatin receptor type 2
Sequence of Somatostatin receptor type 2 (P30874 whole entry): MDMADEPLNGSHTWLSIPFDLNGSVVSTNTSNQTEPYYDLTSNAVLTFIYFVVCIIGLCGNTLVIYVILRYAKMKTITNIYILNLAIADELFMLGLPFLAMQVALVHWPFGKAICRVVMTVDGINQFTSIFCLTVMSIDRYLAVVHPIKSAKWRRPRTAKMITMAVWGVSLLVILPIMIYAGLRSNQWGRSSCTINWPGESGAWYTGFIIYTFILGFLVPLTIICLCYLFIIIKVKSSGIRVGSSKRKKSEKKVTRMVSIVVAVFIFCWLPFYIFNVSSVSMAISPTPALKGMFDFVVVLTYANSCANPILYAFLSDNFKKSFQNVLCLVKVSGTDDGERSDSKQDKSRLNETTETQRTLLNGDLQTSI
Method in brief: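 Membranes from CHO-K1 cells transfected with the cloned human sst2. Incubated 30 min at 37 °C with 0.05 nM [125I]MK-678 in HEPES pH 7.4 with BSA, MgCl2, Trasylol, bacitracin and PMSF. Filtration on PEI-soaked GF/C filters. Nonspecific binding defined with 1.0 μM SRIF. Mean ± SEM; single values are from one experiment.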

[5] = target: Somatostatin receptor type 5 (Homo sapiens, UniProt P35346); assay: The compound was tested for binding affinity against human Somatostatin receptor type 5; method in brief: as §1
Sequence of Somatostatin receptor type 5 (P35346 whole entry): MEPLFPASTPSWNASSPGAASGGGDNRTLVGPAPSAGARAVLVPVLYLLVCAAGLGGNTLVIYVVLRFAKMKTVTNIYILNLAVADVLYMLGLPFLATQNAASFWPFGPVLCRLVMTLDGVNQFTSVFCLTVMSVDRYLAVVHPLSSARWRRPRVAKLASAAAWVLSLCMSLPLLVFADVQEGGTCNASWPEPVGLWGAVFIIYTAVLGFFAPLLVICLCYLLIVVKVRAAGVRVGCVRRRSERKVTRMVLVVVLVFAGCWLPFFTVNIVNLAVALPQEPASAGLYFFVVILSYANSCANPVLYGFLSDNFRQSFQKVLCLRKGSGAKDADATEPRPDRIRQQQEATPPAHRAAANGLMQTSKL

| Structure (SMILES) | IC50 (Somatostatin receptor) [nM] | Ki [1] [nM] | Ki [2] [nM] | Ki [3] [nM] | Ki [4] [nM] | Ki [5] [nM] |
| --- | --- | --- | --- | --- | --- | --- |
| CC(C)[C@H]1NC(=O)[C@H](CCCCN)NC(=O)[C@@H](Cc2c[nH]c3ccccc23)NC(=O)[C@H](Cc2cccnc2)NC(=O)[C@@H](NC(=O)[C@@H](N)Cc2ccc(C#N)cc2)CSSC[C@H](C(=O)N[C@@H](Cc2ccc(C#N)cc2)C(N)=O)NC1=O | 51 |  |  |  |  |  |
| CC(C)[C@H]1NC(=O)[C@H](CCCCN)NC(=O)[C@@H](Cc2c[nH]c3ccccc23)NC(=O)[C@H](Cc2cccnc2)NC(=O)[C@@H](NC(=O)[C@@H](N)Cc2cccc(F)c2)CSSC[C@H](C(=O)N[C@@H](Cc2cccc(F)c2)C(N)=O)NC1=O | 77 |  |  |  |  |  |
| CC(C)[C@@H]1NC(=O)[C@H](CCCCN)NC(=O)[C@@H](Cc2c[nH]c3ccccc23)NC(=O)[C@H](Cc2cccnc2)NC(=O)[C@H](NC(=O)[C@@H](N)Cc2ccc3ccccc3c2)CSSC[C@@H](C(=O)N[C@H](C(N)=O)C(c2ccccc2)c2ccccc2)NC1=O |  | > 1000 | > 1000 | 1600 | 37 | 725 |
| CC(C)[C@@H]1NC(=O)[C@H](CCCCN)NC(=O)[C@@H](Cc2c[nH]c3ccccc23)NC(=O)[C@H](Cc2cccnc2)NC(=O)[C@H](NC(=O)[C@@H](N)Cc2ccc(Cl)cc2)CSSC[C@@H](C(=O)N[C@@H](Cc2ccc3ccccc3c2)C(N)=O)NC1=O |  | > 1000 | 1590 | 85 | 25 | 240 |
| CC(C)[C@H]1NC(=O)[C@H](CCCCN)NC(=O)[C@@H](Cc2c[nH]c3ccccc23)NC(=O)[C@H](Cc2cccnc2)NC(=O)[C@@H](NC(=O)[C@@H](N)Cc2ccccc2F)CSSC[C@H](C(=O)N[C@@H](Cc2ccccc2F)C(N)=O)NC1=O | 114 |  |  |  |  |  |
| C[C@@H](O)[C@@H]1NC(=O)[C@H](CCCCN)NC(=O)[C@@H](Cc2c[nH]c3ccccc23)NC(=O)[C@H](Cc2ccccc2)NC(=O)[C@@H](NC(=O)[C@@H](N)Cc2ccc(Cl)cc2)CSSC[C@@H](C(=O)N[C@@H](Cc2ccc3ccccc3c2)C(N)=O)NC1=O | 1.4 |  |  |  |  |  |
| CC(C)(C)[C@@H]1NC(=O)[C@H](CCCCN)NC(=O)[C@@H](Cc2c[nH]c3ccccc23)NC(=O)[C@H](Cc2cccnc2)NC(=O)[C@H](NC(=O)[C@@H](N)Cc2c[nH]c3ccccc23)CSSC[C@@H](C(=O)N[C@@H](Cc2ccc3ccccc3c2)C(N)=O)NC1=O (H-W[dC][3Pal][dW]K[Tle]C[2Nal]-NH2; disulfide 2-7) |  | > 1000 | > 1000 | 210 | 84 | 2250 |
| CC(C)[C@@H]1NC(=O)[C@H](CCCCN)NC(=O)[C@@H](Cc2c[nH]c3ccccc23)NC(=O)[C@H](Cc2csc3ccccc23)NC(=O)[C@H](NC(=O)[C@@H](N)Cc2ccc3ccccc3c2)CSSC[C@@H](C(=O)N[C@@H](Cc2ccc3ccccc3c2)C(N)=O)NC1=O (H-[2Nal][dC][Bta][dW]KVC[2Nal]-NH2; disulfide 2-7) |  | > 1000 | > 1000 | 709 | 418 | 1400 |
| CC(C)(C)[C@@H]1NC(=O)[C@H](CCCCN)NC(=O)[C@@H](Cc2c[nH]c3ccccc23)NC(=O)[C@H](Cc2cccnc2)NC(=O)[C@H](NC(=O)[C@@H](N)Cc2ccc(Cl)cc2)CSSC[C@@H](C(=O)N[C@@H](Cc2ccc3ccccc3c2)C(N)=O)NC1=O (H-[Phe(4-Cl)][dC][3Pal][dW]K[Tle]C[2Nal]-NH2; disulfide 2-7) |  | > 1000 | 895 | 100 | 12 | 520 |
| C[C@@H](O)[C@@H]1NC(=O)[C@H](CCCCN)NC(=O)[C@@H](Cc2c[nH]c3ccccc23)NC(=O)[C@@H](Cc2ccccn2)NC(=O)C(NC(=O)[C@@H](N)Cc2ccc(Cl)cc2)CSSCC(C(=O)N[C@@H](Cc2ccc3ccccc3c2)C(N)=O)NC1=O (stereo in doubt) |  | 1030 | > 1000 | 53 | 14 | 70 |
| CC(C)[C@H]1NC(=O)[C@H](CCCCN)NC(=O)[C@@H](Cc2c[nH]c3ccccc23)NC(=O)[C@H](Cc2c[nH]cn2)NC(=O)C(NC(=O)[C@@H](N)Cc2ccccc2F)CSSCC(C(=O)N[C@@H](Cc2ccccc2F)C(N)=O)NC1=O (stereo in doubt) |  | 37 | > 1000 | 382 | 176 | 972 |
| CC(C)[C@H]1NC(=O)[C@H](CCCCN)NC(=O)[C@@H](Cc2c[nH]c3ccccc23)NC(=O)[C@H](Cc2c[nH]cn2)NC(=O)C(NC(=O)[C@@H](N)Cc2ccc(F)cc2)CSSCC(C(=O)N[C@@H](Cc2ccc(F)cc2)C(N)=O)NC1=O (stereo in doubt) |  | 1950 | 847 | 269 | 31 | 173 |
| CC(C)[C@H]1NC(=O)[C@H](CCCCN)NC(=O)[C@@H](Cc2c[nH]c3ccccc23)NC(=O)[C@H](Cc2c[nH]cn2)NC(=O)C(NC(=O)[C@@H](N)Cc2cccc(F)c2)CSSCC(C(=O)N[C@@H](Cc2cccc(F)c2)C(N)=O)NC1=O (stereo in doubt) |  | 60 | > 1000 | 397 | 103 | 734 |
| CC(C)[C@@H]1NC(=O)[C@H](CCCCN)NC(=O)[C@@H](Cc2c[nH]c3ccccc23)NC(=O)[C@H](Cc2ccc(O)c(I)c2)NC(=O)C(NC(=O)[C@@H](N)Cc2ccc3ccccc3c2)CSSCC(C(=O)N[C@@H](Cc2ccc3ccccc3c2)C(N)=O)NC1=O (stereo in doubt) |  | > 1000 | > 1000 | 482 | 194 | 468 |
| CC(C)[C@H]1NC(=O)[C@H](CCCCN)NC(=O)[C@@H](Cc2c[nH]c3ccccc23)NC(=O)[C@H](Cc2c[nH]cn2)NC(=O)C(NC(=O)[C@@H](N)Cc2c(F)c(F)c(F)c(F)c2F)CSSCC(C(=O)N[C@@H](Cc2c(F)c(F)c(F)c(F)c2F)C(N)=O)NC1=O (stereo in doubt) |  | 69 | > 1000 | 124 | 637 | 926 |

Other lines, results leading:

| IC50 (Somatostatin receptor) [nM] | Ki [1] [nM] | Ki [2] [nM] | Ki [3] [nM] | Ki [4] [nM] | Ki [5] [nM] | Structure (SMILES) |
| --- | --- | --- | --- | --- | --- | --- |
|  | 1200 | > 1000 | 379 | 203 | 1860 | C[C@@H]1NC(=O)[C@H](CCCCN)NC(=O)[C@@H](Cc2c[nH]c3ccccc23)NC(=O)[C@H](Cc2cccnc2)NC(=O)[C@H](NC(=O)[C@@H](N)Cc2ccc3ccccc3c2)CSSC[C@@H](C(=O)N[C@@H](Cc2ccc3ccccc3c2)C(N)=O)NC1=O |
| 15 |  |  |  |  |  | CC(C)[C@H]1NC(=O)[C@H](CCCCN)NC(=O)[C@@H](Cc2c[nH]c3ccccc23)NC(=O)[C@H](Cc2cccnc2)NC(=O)[C@@H](NC(=O)[C@@H](N)Cc2ccc3ccccc3c2)CSSC[C@H](C(=O)N[C@@H](Cc2ccc3ccccc3c2)C(N)=O)NC1=O |
|  | 172 | 1040 | 152 | > 1000 | 847 | CC[C@H](C)[C@@H]1NC(=O)[C@H](CCCCN)NC(=O)[C@@H](Cc2c[nH]c3ccccc23)NC(=O)[C@H](Cc2cccnc2)NC(=O)[C@H](NC(=O)[C@@H](N)Cc2ccc3ccccc3c2)CSSC[C@@H](C(=O)N[C@@H](Cc2ccc3ccccc3c2)C(N)=O)NC1=O (H-[2Nal][dC][3Pal][dW]KIC[2Nal]-NH2; disulfide 2-7) |
|  | 845 | 672 | 126 | 76 | 814 | CCCC[C@@H]1NC(=O)[C@H](CCCCN)NC(=O)[C@@H](Cc2c[nH]c3ccccc23)NC(=O)[C@H](Cc2cccnc2)NC(=O)[C@H](NC(=O)[C@@H](N)Cc2ccc3ccccc3c2)CSSC[C@@H](C(=O)N[C@@H](Cc2ccc3ccccc3c2)C(N)=O)NC1=O (H-[2Nal][dC][3Pal][dW]K[Nle]C[2Nal]-NH2; disulfide 2-7) |
|  | > 1000 | 145 | 371 | 35 | 631 | CC(C)(C)[C@@H]1NC(=O)[C@H](CCCCN)NC(=O)[C@@H](Cc2c[nH]c3ccccc23)NC(=O)[C@H](Cc2cccnc2)NC(=O)[C@H](NC(=O)[C@@H](N)Cc2ccc3ccccc3c2)CSSC[C@@H](C(=O)N[C@@H](Cc2ccc3ccccc3c2)C(N)=O)NC1=O (H-[2Nal][dC][3Pal][dW]K[Tle]C[2Nal]-NH2; disulfide 2-7) |
|  | > 1000 | > 1000 | 231 | 26 | 535 | CC(C)(C)[C@@H]1NC(=O)[C@H](CCCCN)NC(=O)[C@@H](Cc2c[nH]c3ccccc23)NC(=O)[C@H](Cc2cccnc2)NC(=O)[C@H](NC(=O)[C@@H](N)Cc2ccc(F)cc2)CSSC[C@@H](C(=O)N[C@@H](Cc2ccc3ccccc3c2)C(N)=O)NC1=O (H-[Phe(4-F)][dC][3Pal][dW]K[Tle]C[2Nal]-NH2; disulfide 2-7) |
|  | > 1000 | 888 | 555 | 132 | 260 | CC(C)(C)[C@@H]1NC(=O)[C@H](CCCCN)NC(=O)[C@@H](Cc2c[nH]c3ccccc23)NC(=O)[C@H](Cc2cccnc2)NC(=O)[C@H](NC(=O)[C@H](N)Cc2ccc(F)cc2)CSSC[C@@H](C(=O)N[C@@H](Cc2ccc3ccccc3c2)C(N)=O)NC1=O (H-[dPhe(4-F)][dC][3Pal][dW]K[Tle]C[2Nal]-NH2; disulfide 2-7) |

Reference: ChEMBL document CHEMBL1132220 (J Med Chem, 1999)
